Assay results of several laboratories.
Protocols differ between the studies behind these lines.
Target: Serine/threonine-protein kinase PLK1 (PLK1, Homo sapiens, UniProt P53350)

SMILES | read-out | action | method | tested at | endpoint | result
COc1ccc2oc(-c3ccc4nc(N)oc4c3)c/c(=N\c3ccccc3NC(=O)CCN)c2c1 | binding |  |  | 1 µM | remaining binding | 98%
Cc1ccc(NC(=O)c2ccnc(C(F)(F)F)c2)cc1-c1cc(OCCO)nc(N2CCOCC2)c1 | binding |  |  | 1 µM | remaining binding | 94%
C1=C/COCc2cc(ccc2OCCN2CCCC2)Nc2nccc(n2)-c2cccc(c2)COC/1 | binding |  |  | 0.1 µM | remaining binding | 100%
C=CC(=O)N1CCC([C@@H]2CCNc3c(C(N)=O)c(-c4ccc(Oc5ccccc5)cc4)nn32)CC1 | enzyme activity | inhibitor |  | 1 µM | inhibition | 31%
N#Cc1ccc(NC(=O)Nc2ccccc2)cc1 | cell-free assay |  | competition with immobilised ligand | 25 µM | remaining binding | 93%
COc1ccc2[nH]c3c4[nH]c5ccc(OC)cc5c4c4c(c3c2c1)C(=O)NC4=O | binding |  |  | 1 µM | remaining binding | 90%
CC#CC(=O)N1CCC[C@H]1c1nc(-c2ccc(C(=O)Nc3ccccn3)cc2)c2c(N)nccn12 | enzyme activity | inhibitor |  | 1 µM | inhibition | 36%
CCCCC(=O)Nc1ccc(-c2ccc3ncn(CCC)c(=O)c3c2)cn1 | binding |  | competition with immobilised ligand | 0.5 µM | remaining binding | 100%
